Experimental data as given in ChEMBL document CHEMBL1949593, “Stilbene-chalcone hybrids: design, synthesis, and evaluation as a new class of antimalarial scaffolds that trigger cell death through stage specific apoptosis” (J Med Chem, 2012).

Assays:
Plasmodium falciparum [1] = assay: Antimalarial activity against ring stage chloroquine-sensitive Plasmodium falciparum 3D7 infected in human O positive erythrocytes after 48 hrs by SYBR green 1 fluorescence assay; type: functional, organism-based; conditions: 3D7, 48 h
Outline: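 P. falciparum 3D7 in O+ human erythrocytes in complete RPMI with Albumax at 37 °C under 5% O2/5% CO2. Culture was sorbitol-synchronized to rings and plated at 2% hematocrit, 1% parasitemia. Drug range was 0–100 μM with 0.4% final DMSO, in triplicate. After 48 h, SYBR Green I fluorescence was read (ex 497/em 520 nm). IC50 was taken by visual matching of 50% growth inhibition.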

[2] = Therapeutic index, ratio of IC50 for […] cells to IC50 for ring stage chloroquine-sensitive Plasmodium falciparum 3D7; type: cell-based; conditions: mouse, read-out: Ratio IC50
Outline: (§1)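 HeLa or L929 fibroblasts were seeded at 10^4 cells per well in RPMI with 10% FBS, left overnight, then exposed 24 h at 37 °C, 5% CO2. MTT was added for 3 h; formazan was dissolved in DMSO and read at 570 nm. IC50 came from dose–response curves. Index = IC50(mammalian)/IC50(Pf 3D7, SYBR Green assay).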

Plasmodium falciparum [3] = assay: Antimalarial activity against ring stage chloroquine-resistant Plasmodium falciparum INDO infected in human O positive erythrocytes after 48 hrs by SYBR green 1 fluorescence assay; type: functional, organism-based
Outline: (§2)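 Ring-stage cultures were sorbitol-synchronized in O+ human erythrocytes in RPMI 1640 with 0.5% Albumax, hypoxanthine and gentamicin, then plated at 2% hematocrit and 1% parasitemia. Drugs were tested at 0–100 μM (final DMSO 0.4%) in triplicate for 48 h at 37 °C under 5% O2/5% CO2/90% N2. Read-out was SYBR Green I (ex 497/em 520 nm). IC50 was read visually as 50% growth inhibition, with chloroquine as control.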

[4] = Resistance index, ratio of IC50 for ring stage chloroquine-resistant Plasmodium falciparum INDO to IC50 for ring stage chloroquine-sensitive Plasmodium falciparum 3D7; type: functional
[5] = Inhibition of Plasmodium falciparum falcipain-2 using benzyloxycarbonyl-Phe-Arg-7-amino-4-methyl coumarin hydrochloride as substrate preincubated for 10 mins prior substrate addition by fluorimetric assay
Outline: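 Recombinant falcipain-2 (2 μg) was preincubated 10 min at room temperature with or without compound, in triplicate. Buffer was 100 mM sodium acetate pH 5.5 with 10 mM DTT and 1% final DMSO. Z-Phe-Arg-AMC was then added at 10 μM final. AMC release was read at ex 355/em 460 nm. IC50 was taken by visual matching of 50% inhibition.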

[6] = Therapeutic index, ratio of IC50 for human HeLa cells to IC50 for ring stage chloroquine-sensitive Plasmodium falciparum 3D7; type: cell-based; conditions: read-out: Ratio IC50; outline: as §1
[7] = Resistance index, ratio of IC50 for ring stage chloroquine-resistant Plasmodium falciparum Dd2 to IC50 for ring stage chloroquine-sensitive Plasmodium falciparum 3D7; type: functional
Plasmodium falciparum [8] = assay: Antimalarial activity against ring stage chloroquine-resistant Plasmodium falciparum Dd2 infected in human O positive erythrocytes after 48 hrs by SYBR green 1 fluorescence assay; type: functional, organism-based; conditions: Dd2, 48 h; outline: as §2

Compound `COc1cc(OC)c(OC)cc1/C=C/C(=O)c1ccc(/C=C/c2cc(OC)c(OS(=O)(=O)c3ccc(C)cc3)c(OC)c2)cc1` has an IC50 (Plasmodium falciparum [1]) of over 100 µM.

For `O=C(/C=C/c1ccco1)c1ccc(/C=C/c2ccccc2)cc1`, the IC50 (Plasmodium falciparum [1]) was over 100 µM.

For `COc1cc(OC)c(OC)cc1/C=C/C(=O)c1ccc(/C=C/c2cc(OC)c(OC)c(OC)c2)cc1`, the selectivity ratio [2] was 29.8, the IC50 (Plasmodium falciparum [3]) was 2.08 µM and the “Ratio IC50” value [4] was 0.4. For the same compound, the IC50 [5] was 20.5 µM, the IC50 (Plasmodium falciparum [1]) was 5.2 µM and the selectivity ratio [6] was over 38.5. For the same compound, the “Ratio IC50” value [7] was 0.5 and the IC50 (Plasmodium falciparum [8]) was 2.6 µM.

`COc1ccc(/C=C/c2cc(OC)c(O)c(OC)c2)cc1` showed an IC50 (Plasmodium falciparum [1]) of over 100 µM.

`COc1cc(OC)c(OC)cc1/C=C/C(=O)c1ccc(O)cc1` gave an IC50 (Plasmodium falciparum [1]) of 61 µM.

Compound `COc1cc(/C=C/c2ccc(/C=C/c3cc(OC)c(O)c(OC)c3)cc2)cc(OC)c1O` has an IC50 (Plasmodium falciparum [1]) of 11 µM.

`COc1cc(OC)c(OC)cc1/C=C/C(=O)c1ccc(/C=C/c2ccccc2)cc1` gave an IC50 (Plasmodium falciparum [1]) of 18 µM.

For `COc1cc(OC)c(OC)cc1/C=C/C(=O)c1ccc(/C=C/c2ccc(O)c(O)c2)cc1`, the selectivity ratio [2] was 7.6, the IC50 (Plasmodium falciparum [3]) was 4.6 µM and the “Ratio IC50” value [4] was 1.1. The IC50 [5] was 19 µM, the IC50 (Plasmodium falciparum [1]) was 4.2 µM and the selectivity ratio [6] was over 23.8. For the same compound, the “Ratio IC50” value [7] was 1.7 and the IC50 (Plasmodium falciparum [8]) was 7.1 µM.

For `COc1cc(/C=C/c2ccc(C(=O)/C=C/c3cc(OC)c(OC)cc3OC)cc2)ccc1O`, the selectivity ratio [2] was 4.7, the IC50 (Plasmodium falciparum [3]) was 2.65 µM and the “Ratio IC50” value [4] was 0.5. It also gave an IC50 [5] of 23 µM, an IC50 (Plasmodium falciparum [1]) of 5.3 µM and a selectivity ratio [6] of over 37.7. The “Ratio IC50” value [7] was 0.7 and the IC50 (Plasmodium falciparum [8]) was 3.71 µM.

For `COc1cc(OC)c(OC)cc1/C=C/C(=O)c1ccc(/C=C/c2ccc(Cl)cc2)cc1`, the IC50 (Plasmodium falciparum [1]) was over 100 µM.

In the case of `COc1ccc(C(=O)/C=C/c2ccc(/C=C/c3cc(OC)c(O)c(OC)c3)cc2)cc1`, the IC50 (Plasmodium falciparum [1]) is reported as 50 µM.

With `COc1ccc(/C=C/C(=O)c2ccc(/C=C/c3ccccc3)cc2)cc1` the IC50 (Plasmodium falciparum [1]) was over 100 µM.

For `COc1ccc(/C=C/C(=O)c2ccc(/C=C/c3ccccc3)cc2)cc1OC`, the IC50 (Plasmodium falciparum [1]) was 29.5 µM.

In the case of `COc1cc(OC)c(/C=C/C(=O)c2ccc(/C=C/c3cc(OC)c(O)c(OC)c3)cc2)c(OC)c1`, the IC50 (Plasmodium falciparum [1]) is reported as 16 µM.

With `COc1cc(OC)c(OC)cc1/C=C/C(=O)c1ccc(/C=C/c2cc(OC)c(OS(=O)(=O)c3cc(Cl)cc(Cl)c3)c(OC)c2)cc1` the IC50 (Plasmodium falciparum [1]) was over 100 µM.

In the case of `COc1cc(OC)c(OC)cc1/C=C/C(=O)c1cccc(C(=O)/C=C/c2cc(OC)c(OC)cc2OC)c1`, the IC50 (Plasmodium falciparum [1]) is reported as 2.8 µM.

With `COc1cc(OC)c(C(=O)/C=C/c2ccc(/C=C/c3cc(OC)c(O)c(OC)c3)cc2)cc1OC` the selectivity ratio [2] was 8.4, the IC50 (Plasmodium falciparum [3]) was 2.58 µM and the “Ratio IC50” value [4] was 0.6. For the same compound, the IC50 [5] was 100 µM, the IC50 (Plasmodium falciparum [1]) was 4.3 µM and the selectivity ratio [6] was over 46.5. The “Ratio IC50” value [7] was 0.7 and the IC50 (Plasmodium falciparum [8]) was 3.01 µM.

For `COc1ccc(C(=O)/C=C/c2ccc(/C=C/c3ccc(O)c(OC)c3)cc2)cc1`, the IC50 (Plasmodium falciparum [1]) was 66 µM.

Work on `COc1ccc(/C=C/C(=O)c2ccc(/C=C/c3ccc(O)c(OC)c3)cc2)cc1` yielded an IC50 (Plasmodium falciparum [1]) of 34 µM.

Compound `O=C(/C=C/c1cccs1)c1ccc(/C=C/c2ccccc2)cc1` has an IC50 (Plasmodium falciparum [1]) of 36.3 µM.

In the case of `COc1cc(OC)c(OC)cc1/C=C/C(=O)c1ccc(/C=C/c2ccc(O)cc2)cc1`, the IC50 (Plasmodium falciparum [1]) is reported as 10 µM.

`COc1ccc(/C=C/C(=O)c2ccc(/C=C/c3cc(OC)c(O)c(OC)c3)cc2)cc1` gave an IC50 (Plasmodium falciparum [1]) of 15 µM.

In the case of `COc1cc(/C=C/c2ccc(C(=O)/C=C/c3ccc(OC)c(OC)c3OC)cc2)cc(OC)c1O`, the selectivity ratio [2] is reported as over 43, the IC50 (Plasmodium falciparum [3]) is reported as 5.88 µM and the “Ratio IC50” value [4] is reported as 1.2. For the same compound, the IC50 [5] was 70 µM, the IC50 (Plasmodium falciparum [1]) was 4.9 µM and the selectivity ratio [6] was over 43. For the same compound, the “Ratio IC50” value [7] was 1.1 and the IC50 (Plasmodium falciparum [8]) was 5.39 µM.

Work on `O=C(/C=C/c1c[nH]c2ccc(Cl)cc12)c1ccc(/C=C/c2ccccc2)cc1` yielded an IC50 (Plasmodium falciparum [1]) of 25.6 µM.
